The text below walks through data of ChEMBL document CHEMBL1136237, “2-piperidin-4-yl-benzimidazoles with broad spectrum antibacterial activities” (2003).

Assay [1] concerns Staphylococcus aureus. Put plainly: Antibacterial activity determined against gram-positive Staphylococcus aureus 13709. The assay is classed as functional. The method, boiled down:
(§1)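 Broth microdilution: an overnight-culture bacterial suspension was added to compound in 2.5% DMSO in water, giving a final inoculum of about 10^2–10^3 CFU/well. Plates were incubated 20–24 h at 37 °C, and growth relative to a no-compound control was read as A595. MIC was given as a range: complete inhibition at the upper concentration, viable cells at the lower.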

Assay [2] has as its system Streptococcus pneumoniae. The experiment in a line: Antibacterial activity determined against gram-positive Streptococcus pneumoniae 6303. The assay is classed as functional. Put shortly: as §1
Assay [3] relates to Enterococcus faecium. The experiment in a line: Antibacterial activity determined against Enterococcus faecium ATCC 6569. The assay is classed as functional. Put shortly:
as §1

The test system of assay [4] is Escherichia coli. The experiment in a line: Antibacterial activity determined against Escherichia coli. The assay is classed as functional. Put shortly: as §1
In assay [5] the test system is Enterococcus faecalis. Put plainly: Antibacterial activity determined against Enterococcus faecalis ATCC 49757. The assay is classed as functional. The method, boiled down:
as §1

Assay [6] in a line: Inhibition of bacterial transcription/translation.
The test system of assay [7] is Enterococcus faecalis. The experiment in a line: Antibacterial activity determined against Enterococcus faecalis ATCC 828. The assay is classed as functional. The method, boiled down: as §1
Assay [8] has as its system Enterococcus faecalis. The experiment in a line: Antibacterial activity determined against Enterococcus faecalis ATCC 11823. The assay is classed as functional. Put shortly: as §1
The subject of assay [9] is Enterococcus faecalis. Put plainly: Antibacterial activity determined against Enterococcus faecalis ATCC 4200. The assay is classed as functional. The method, boiled down:
as §1

Assay [10] concerns Klebsiella pneumoniae. The experiment in a line: Antibacterial activity determined against gram-negativeK. pneumoniae 13383. The assay is classed as functional. Put shortly: as §1
Assay [11] concerns Escherichia coli. Put plainly: Antibacterial activity determined against gram-negativeE. coli 25922. The assay is classed as functional. The method, boiled down:
as §1

Assay [12] has as its system Streptococcus pyogenes. Put plainly: Antibacterial activity determined against gram-positive Streptococcus pyogenes 49399. The assay is classed as functional. The method, boiled down:
as §1

Assay [13] relates to Pseudomonas aeruginosa. Put plainly: Antibacterial activity determined against gram-negativeP. aeruginosa 25416. The assay is classed as functional. Put shortly: as §1
Assay [14] concerns Proteus vulgaris. The experiment in a line: Antibacterial activity determined against gram-negativeP. vulgaris 8427. The assay is classed as functional. Put shortly:
as §1

Assay [15] has as its system Enterococcus hirae. Put plainly: Antibacterial activity determined against gram-positive Enterococcus hirae 29212. The assay is classed as functional. The method, boiled down:
as §1

Assay [16] deals with Staphylococcus aureus. Put plainly: Antibacterial activity determined against Staphylococcus aureus. The assay is classed as functional. The method, boiled down: as §1
Assay [17] concerns Enterococcus faecium. Put plainly: Antibacterial activity determined against Enterococcus faecium ATCC 882. The assay is classed as functional. Put shortly:
as §1

Assay [18] concerns Candida albicans. Put plainly: Antifungal activity determined against Candida albicans 10231. The assay is classed as functional. The method, boiled down:
(§2)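 Candida albicans: an overnight-culture yeast suspension was added to compound in 2.5% DMSO in water, giving a final inoculum of about 10^2–10^3 CFU/well. Plates were incubated 40–48 h at 25 °C, and growth versus a no-compound control was read as A595. MIC was given as a range: complete inhibition at the higher concentration, viable cells at the lower.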

The subject of assay [19] is Enterococcus faecalis. Put plainly: Antibacterial activity determined against Enterococcus faecalis ATCC 23241. The assay is classed as functional. Put shortly:
as §1

For assay [20], the system named is Candida albicans. The experiment in a line: Antibacterial activity determined against Candida albicans 10231. The assay is classed as functional. The method, boiled down: as §2

In brackets after ≈: the same amount, converted by molar mass.

Turning to `NC1CCN(Cc2ccc(Cn3c(C4CCNCC4)nc4cc(Cl)c(Cl)cc43)cc2)CC1`, the MIC – broadly, the lowest concentration that inhibits growth of the organism – in assay [1] came to 6 µM (≈ 2.83 µg/mL); in assay [2] it was 25 µM (≈ 11.8 µg/mL); in assay [3], 6 µM (≈ 2.83 µg/mL); in assay [4] it was 50 µM (≈ 23.6 µg/mL); in assay [5], 12 µM (≈ 5.67 µg/mL); in assay [7], 12 µM (≈ 5.67 µg/mL). Moreover, the MIC in [8] turned out to be 12 µM (≈ 5.67 µg/mL); in [9], 12 µM (≈ 5.67 µg/mL); in assay [10] it was 25 µM (≈ 11.8 µg/mL); in assay [11], 50 µM (≈ 23.6 µg/mL); in assay [12], 6 µM (≈ 2.83 µg/mL); in assay [13], 12 µM (≈ 5.67 µg/mL). Besides, the MIC was 25 µM (≈ 11.8 µg/mL) in assay [14]; 3 µM (≈ 1.42 µg/mL) in assay [15]; 6 µM (≈ 2.83 µg/mL) in [16]; 12 µM (≈ 5.67 µg/mL) in assay [17]; 50 µM (≈ 23.6 µg/mL) in assay [18]; 12 µM (≈ 5.67 µg/mL) in assay [19]. Further, the IC50 – broadly, the concentration that inhibits the measured activity by half – in assay [6] came out at 60 µM.
For `CCCCCCNCc1ccc(Cn2c(C3CCNCC3)nc3cc(Cl)c(Cl)cc32)cc1`, the MIC in [1] was 3 µM (≈ 1.42 µg/mL); in [2] it was 6 µM (≈ 2.84 µg/mL); in assay [3], 3 µM (≈ 1.42 µg/mL); in assay [4], 6 µM (≈ 2.84 µg/mL); in assay [5], 3 µM (≈ 1.42 µg/mL); in assay [7], 3 µM (≈ 1.42 µg/mL). Also, the MIC in assay [8] worked out at 3 µM (≈ 1.42 µg/mL); in [9], 3 µM (≈ 1.42 µg/mL); in assay [10], 6 µM (≈ 2.84 µg/mL); in assay [11], 6 µM (≈ 2.84 µg/mL); in [12], 3 µM (≈ 1.42 µg/mL); in assay [13] it was 25 µM (≈ 11.8 µg/mL). Besides, the MIC in assay [14] is 12 µM (≈ 5.68 µg/mL); in assay [15], 1 µM (≈ 0.473 µg/mL); in assay [16] it was 3 µM (≈ 1.42 µg/mL); in assay [17], 3 µM (≈ 1.42 µg/mL); in assay [18], 25 µM (≈ 11.8 µg/mL); in assay [19], 3 µM (≈ 1.42 µg/mL). For the same compound, in assay [6], the IC50 is more than 100 µM.
With `Clc1cc2nc(C3CCNCC3)n(Cc3ccc(CNC4CCNCC4)cc3)c2cc1Cl`, the MIC in assay [1] was 6 µM (≈ 2.83 µg/mL); in assay [2] it was 12 µM (≈ 5.67 µg/mL); in assay [3], 12 µM (≈ 5.67 µg/mL); in assay [4], 12 µM (≈ 5.67 µg/mL); in assay [5], 12 µM (≈ 5.67 µg/mL); in [7] it was 12 µM (≈ 5.67 µg/mL). Also, the MIC worked out at 12 µM (≈ 5.67 µg/mL) in assay [8]; 12 µM (≈ 5.67 µg/mL) in [9]; 12 µM (≈ 5.67 µg/mL) in assay [10]; 12 µM (≈ 5.67 µg/mL) in assay [11]; 6 µM (≈ 2.83 µg/mL) in assay [12]; 12 µM (≈ 5.67 µg/mL) in [13]. For the same compound, the MIC in [14] turned out to be 25 µM (≈ 11.8 µg/mL); in [15], 3 µM (≈ 1.42 µg/mL); in [16], 6 µM (≈ 2.83 µg/mL); in assay [17], 12 µM (≈ 5.67 µg/mL); in [19] it was 12 µM (≈ 5.67 µg/mL); in assay [20] it was 50 µM (≈ 23.6 µg/mL). Further, the concentration for half-maximal inhibition (IC50) in assay [6] was more than 100 µM.
`CCCCCNCc1ccc(Cn2c(C3CCNCC3)nc3cc(Cl)c(Cl)cc32)cc1`: the MIC in assay [1] turned out to be 6 µM (≈ 2.76 µg/mL); in assay [2], 12 µM (≈ 5.51 µg/mL); in [3], 3 µM (≈ 1.38 µg/mL); in [4], 12 µM (≈ 5.51 µg/mL); in assay [5], 6 µM (≈ 2.76 µg/mL); in assay [7], 6 µM (≈ 2.76 µg/mL). For the same compound, the MIC in assay [8] is 3 µM (≈ 1.38 µg/mL); in assay [9] it was 6 µM (≈ 2.76 µg/mL); in assay [10], 6 µM (≈ 2.76 µg/mL); in assay [11] it was 12 µM (≈ 5.51 µg/mL); in assay [12], 3 µM (≈ 1.38 µg/mL); in assay [13] it was 25 µM (≈ 11.5 µg/mL). Moreover, the MIC in assay [14] amounted to 25 µM (≈ 11.5 µg/mL); in assay [15] it was 1 µM (≈ 0.459 µg/mL); in assay [16], 6 µM (≈ 2.76 µg/mL); in assay [17] it was 6 µM (≈ 2.76 µg/mL); in assay [18] it was 50 µM (≈ 23 µg/mL); in [19], 6 µM (≈ 2.76 µg/mL). In assay [6], this compound displayed an IC50 of more than 100 µM.
Take `Clc1cc2nc(C3CCNCC3)n(Cc3ccc(CN4CCNCC4)cc3)c2cc1Cl`: the MIC in assay [1] was found to be 6 µM (≈ 2.75 µg/mL); in [2], 12 µM (≈ 5.5 µg/mL); in assay [3], 6 µM (≈ 2.75 µg/mL); in [4], 12 µM (≈ 5.5 µg/mL); in [5], 12 µM (≈ 5.5 µg/mL); in assay [7] it was 6 µM (≈ 2.75 µg/mL). Further, the MIC in assay [8] was 12 µM (≈ 5.5 µg/mL); in [9], 12 µM (≈ 5.5 µg/mL); in [10] it was 6 µM (≈ 2.75 µg/mL); in [11] it was 12 µM (≈ 5.5 µg/mL); in [12], 6 µM (≈ 2.75 µg/mL); in assay [13], 12 µM (≈ 5.5 µg/mL). Further, the minimal inhibitory concentration (MIC) in [14] was determined as 12 µM (≈ 5.5 µg/mL); in [15] it was 3 µM (≈ 1.38 µg/mL); in [16], 6 µM (≈ 2.75 µg/mL); in [17], 6 µM (≈ 2.75 µg/mL); in assay [18], 50 µM (≈ 22.9 µg/mL); in assay [19] it was 6 µM (≈ 2.75 µg/mL). Also, the IC50 in assay [6] was more than 100 µM.
Consider `NCCCCNCc1ccc(Cn2c(C3CCNCC3)nc3cc(Cl)c(Cl)cc32)cc1`, for which the MIC in assay [1] was 6 µM (≈ 2.76 µg/mL); in [2], 25 µM (≈ 11.5 µg/mL); in assay [3], 12 µM (≈ 5.53 µg/mL); in [4], 25 µM (≈ 11.5 µg/mL); in assay [5] it was 12 µM (≈ 5.53 µg/mL); in assay [7] it was 12 µM (≈ 5.53 µg/mL). The minimum inhibitory concentration (MIC) in assay [8] amounted to 12 µM (≈ 5.53 µg/mL); in assay [9] it was 12 µM (≈ 5.53 µg/mL); in assay [10], 25 µM (≈ 11.5 µg/mL); in [11], 25 µM (≈ 11.5 µg/mL); in [12] it was 6 µM (≈ 2.76 µg/mL); in assay [13], 25 µM (≈ 11.5 µg/mL). Further, the MIC was 3 µM (≈ 1.38 µg/mL) in assay [15]; 6 µM (≈ 2.76 µg/mL) in [16]; 12 µM (≈ 5.53 µg/mL) in assay [17]; more than 100 µM in assay [18]; 12 µM (≈ 5.53 µg/mL) in [19]. For the same compound, 50 µM corresponded to half-maximal inhibition in assay [6] (IC50).
